Reference: ChEMBL document CHEMBL4004856, “Synthesis of new heterocyclic compounds based on pyrazolopyridine scaffold and evaluation of their neuroprotective potential in MPP+-induced neurodegeneration” (Eur J Med Chem, 2017)
Active and inactive are the calls of the source. The calls are words filed in the database; no cut-off is given here.

What was measured:
SH-SY5Y [1] = assay: Neuroprotective activity against MPP+-induced toxicity in human SH-SY5Y cells assessed as increase in cell viability preincubated for 1 hr followed by MPP+ addition measured up to 24 hrs by MTT assay; format: functional, cell-based
Procedure, shortened: (§1)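 SH-SY5Y cells seeded 2x10³/well and left to adhere 24 h. Compounds (5–20 μM, DMSO) were added 1 h before 2 mM MPP⁺ for 24 h at 37°C, 5% CO2. Viability was read by MTT (0.5 mg/ml final, 3 h), DMSO solubilisation and absorbance at 570/630 nm, expressed as % of vehicle control. Mean ± SD, n = 5.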

SH-SY5Y [2] = assay: Neuroprotective activity against MPP+-induced toxicity in human SH-SY5Y cells assessed as increase in cell viability at 5 uM preincubated for 1 hr followed by MPP+ addition measured up to 24 hrs by MTT assay relative to control; format: functional; procedure, shortened: as §1
SH-SY5Y [3] = assay: Cytotoxicity against human SH-SY5Y cells assessed as reduction in cell viability up to 20 uM up to 24 hrs by MTT assay; format: cell-based
Procedure, shortened: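 SH-SY5Y cells in DMEM with 10% FBS and penicillin/streptomycin at 37°C, 5% CO2, seeded 2x10³ cells/well and left to adhere 24 h. Compounds (5, 10, 20 μM, in DMSO) were added for 3, 6 and 24 h. MTT was then added (0.5 mg/ml final) for 3 h, and formazan was dissolved in DMSO and read at 570/630 nm. Values are relative to vehicle control.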

SH-SY5Y [4] = assay: Neuroprotective activity against MPP+-induced toxicity in human SH-SY5Y cells assessed as increase in cell viability at 10 to 20 uM preincubated for 1 hr followed by MPP+ addition measured up to 24 hrs by MTT assay relative to control; format: functional; procedure, shortened: as §1
SH-SY5Y [5] = assay: Neuroprotective activity against MPP+-induced toxicity in human SH-SY5Y cells assessed as decrease in caspase-3 activation at 5 uM preincubated for 1 hr followed by MPP+ addition measured up to 12 hrs by Western blot method; format: functional, cell-based
Procedure, shortened: (§2)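 SH-SY5Y cells seeded 5x10⁵/well and left to adhere 24 h. Compounds (1 or 5 μM) were added 1 h before 2 mM MPP⁺ for 12 h. Lysates in RIPA-type buffer; 10 μg protein run on 10% SDS gels and blotted to PVDF. Blots were probed with rabbit anti-bax, Bcl-2, Bcl-xl or caspase-3 (cleaved p17/p19) antibodies and detected by chemiluminescence. Densitometry was normalised to β-actin. Mean ± SD, n = 3.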

SH-SY5Y [6] = assay: Neuroprotective activity against MPP+-induced toxicity in human SH-SY5Y cells assessed as ratio of Bcl2 to beta-actin protein expression level at 5 uM preincubated for 1 hr followed by MPP+ addition measured up to 12 hrs by Western blot method (reference value: 2.84 +/- 0.02); format: functional; procedure, shortened: as §2
SH-SY5Y [7] = assay: Neuroprotective activity against MPP+-induced toxicity in human SH-SY5Y cells assessed as decrease in caspase-3 activation at 1 uM preincubated for 1 hr followed by MPP+ addition measured up to 12 hrs by Western blot method; format: functional, cell-based; procedure, shortened: as §2
SH-SY5Y [8] = assay: Neuroprotective activity against MPP+-induced toxicity in human SH-SY5Y cells assessed as ratio of Bax to beta-actin protein expression level at 1 uM preincubated for 1 hr followed by MPP+ addition measured up to 12 hrs by Western blot method (reference value: 1.26); format: functional; procedure, shortened: as §2
SH-SY5Y [9] = assay: Neuroprotective activity against MPP+-induced toxicity in human SH-SY5Y cells assessed as increase in Bcl2 protein expression level preincubated for 1 hr followed by MPP+ addition measured up to 12 hrs by Western blot method
SH-SY5Y [10] = assay: Neuroprotective activity against MPP+-induced toxicity in human SH-SY5Y cells assessed as increase in Bcl2 protein expression level at 1 uM preincubated for 1 hr followed by MPP+ addition measured up to 12 hrs by Western blot method
SH-SY5Y [11] = assay: Neuroprotective activity against MPP+-induced toxicity in human SH-SY5Y cells assessed as increase in Bcl-xl protein level at 1 uM preincubated for 1 hr followed by MPP+ addition measured up to 12 hrs by Western blot method; format: functional, cell-based; procedure, shortened: as §2
SH-SY5Y [12] = assay: Neuroprotective activity against MPP+-induced toxicity in human SH-SY5Y cells assessed as ratio of Bax to beta-actin protein expression level at 5 uM preincubated for 1 hr followed by MPP+ addition measured up to 12 hrs by Western blot method (reference value: 1.26); format: functional; procedure, shortened: as §2
SH-SY5Y [13] = assay: Neuroprotective activity against MPP+-induced toxicity in human SH-SY5Y cells assessed as decrease in Bax protein expression level preincubated for 1 hr followed by MPP+ addition measured up to 12 hrs by Western blot method; format: functional, cell-based; procedure, shortened: as §2
SH-SY5Y [14] = assay: Neuroprotective activity against MPP+-induced toxicity in human SH-SY5Y cells assessed as increase in Bcl-xl protein level by measuring ratio of Bcl-xl to beta actin level at 5 uM preincubated for 1 hr followed by MPP+ addition measured up to 12 hrs by Western blot method (reference value: 0.27 +/- 0.001); format: functional; procedure, shortened: as §2
SH-SY5Y [15] = assay: Neuroprotective activity against MPP+-induced toxicity in human SH-SY5Y cells assessed as increase in cell viability at 20 uM preincubated for 1 hr followed by MPP+ addition measured up to 24 hrs by MTT assay relative to control; format: functional; procedure, shortened: as §1
SH-SY5Y [16] = assay: Neuroprotective activity against MPP+-induced toxicity in human SH-SY5Y cells assessed as increase in cell viability at 5 to 10 uM preincubated for 1 hr followed by MPP+ addition measured up to 24 hrs by MTT assay relative to control; format: functional; procedure, shortened: as §1

Row | SMILES | Activity (SH-SY5Y [1]) | Activity (SH-SY5Y [2]) | Activity (SH-SY5Y [3]) | Activity (SH-SY5Y [4]) | Activity (SH-SY5Y [5]) | Ratio (SH-SY5Y [6]) | Activity (SH-SY5Y [7]) | Ratio (SH-SY5Y [8]) | Activity (SH-SY5Y [9]) | Activity (SH-SY5Y [10]) | Activity (SH-SY5Y [11]) | Ratio (SH-SY5Y [12]) | Activity (SH-SY5Y [13]) | Ratio (SH-SY5Y [14]) | Activity (SH-SY5Y [15]) | Activity (SH-SY5Y [16])
1 | Cc1ccccc1-c1c(C)nc2c(c(C)nn2-c2ccccc2)c1C | Dose-dependent effect | 20 - 30% | Non-Toxic | 10 - 20% |  |  |  |  |  |  |  |  |  |  |  | 
2 | Cc1ccc(-c2c(C)nc3c(c(C)nn3-c3ccccc3)c2C)cc1 | Dose-dependent effect | 20 - 30% | Non-Toxic | 10 - 20% | Active | 3.62 | Active | 1.11 | Dose-dependent effect | inactive | Active | 0.49 - 1.03 | Dose-dependent effect |  |  | 
3 | COc1ccc(-c2c(C)nc3c(c(C)nn3-c3ccccc3)c2C)cc1 | Dose-dependent effect | 20 - 30% | Non-Toxic | 10 - 20% |  |  |  |  |  |  |  |  |  |  |  | 
4 | Cc1nc2c(c(C)nn2-c2ccccc2)c(C)c1-c1ccc(C(F)(F)F)cc1 | Dose-dependent effect | 20 - 30% | Non-Toxic | 10 - 20% | inactive | 0.85 | Active | 0.85 | Dose-dependent effect | inactive | Active | 0.49 - 1.03 | Dose-dependent effect | 0.28 |  | 
5 | Cc1nc2c(c(C)nn2-c2ccccc2)c(C)c1-c1ccc(Cl)cc1 | Dose-dependent effect |  | Non-Toxic |  |  | 0.39 | Active | 0.78 | Dose-dependent effect | inactive | Active | 0.49 - 1.03 | Dose-dependent effect |  | 10 - 20% | 20 - 30%
6 | Cc1nc2c(c(C)nn2-c2ccccc2)c(C)c1-c1cccc(C#N)c1 | Dose-dependent effect | 20 - 30% | Non-Toxic | 10 - 20% |  |  |  |  |  |  |  |  |  |  |  | 
7 | Cc1nc2c(c(C)nn2-c2ccccc2)c(C)c1-c1ccccc1 | Dose-dependent effect | 20 - 30% | Non-Toxic | 10 - 20% |  |  |  |  |  |  |  |  |  |  |  | 
8 | Cc1nc2c(c(C)nn2-c2ccccc2)c(C)c1-c1ccc(F)nc1 | Dose-dependent effect |  | Non-Toxic |  |  |  |  |  |  |  |  |  |  |  | 10 - 20% | 20 - 30%
9 | Cc1nc2c(c(C)nn2-c2ccccc2)c(C)c1-c1ccc([N+](=O)[O-])cc1 | Dose-dependent effect | 20 - 30% | Non-Toxic | 10 - 20% | inactive | 3.22 | Active | 0.75 | Dose-dependent effect | inactive | Active | 0.49 - 1.03 | Dose-dependent effect |  |  | 
10 | Cc1nc2c(c(C)nn2-c2ccccc2)c(C)c1-c1ccc(C=O)cc1 | Dose-dependent effect | 20 - 30% | Non-Toxic | 10 - 20% | Active | 2.63 | Active | 0.86 | Dose-dependent effect | inactive | Active | 0.49 - 1.03 | Dose-dependent effect |  |  | 
11 | Cc1nc2c(c(C)nn2-c2ccccc2)c(C)c1-c1cccs1 | Dose-dependent effect | 20 - 30% | Non-Toxic | 10 - 20% |  | 4.33 | Active | 0.76 | Dose-dependent effect | inactive | Active | 0.49 - 1.03 | Dose-dependent effect |  |  | 
12 | Cc1nc2c(c(C)nn2-c2ccccc2)c(C)c1Br | Dose-dependent effect | 20 - 30% | Non-Toxic | 10 - 20% |  |  |  |  |  |  |  |  |  |  |  | 
13 | CCOC(=O)c1ccc(-c2c(C)nc3c(c(C)nn3-c3ccccc3)c2C)cc1 | Dose-dependent effect | 20 - 30% | Non-Toxic | 10 - 20% |  |  |  |  |  |  |  |  |  |  |  | 
14 | Cc1nc2c(c(C)nn2-c2ccccc2)c(C)c1-c1ccc(N(C)C)cc1 | Dose-dependent effect | 20 - 30% | Non-Toxic | 10 - 20% |  |  |  |  |  |  |  |  |  |  |  | 
15 | Cc1cccc(-c2c(C)nc3c(c(C)nn3-c3ccccc3)c2C)c1 | Dose-dependent effect | 20 - 30% | Non-Toxic | 10 - 20% |  |  |  |  |  |  |  |  |  |  |  | 
